ALR inh = human ALR oxidase inhibition via reduced H2O2; P55789; purified ALR, DTT oxidation, H2O2 HRP-luminol luminescence; inhibition, % (concentration not given with the values); 290,000 compounds, 3.8% hits;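 active = mean replicate inhibition above about 79%, with every replicate also reaching it, limit read from the data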
Target sequence (P55789 whole entry, looked up): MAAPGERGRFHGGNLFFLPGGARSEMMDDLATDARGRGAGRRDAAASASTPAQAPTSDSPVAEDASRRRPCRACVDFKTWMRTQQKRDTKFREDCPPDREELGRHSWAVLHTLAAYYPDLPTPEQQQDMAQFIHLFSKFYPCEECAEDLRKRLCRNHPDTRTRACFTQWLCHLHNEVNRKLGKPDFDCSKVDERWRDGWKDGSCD
NALP3 yeast inh = NALP3 inhibition in yeast | 330,000 compounds, 0.39% hits | Yeast reconstituted NLRP3/ASC/caspase-1, beta-gal luminescence, 24 h | AID 2825 | inhibition, % at 10 µM;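 active = inhibition of 50% or more; inactive = inhibition below 50%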;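 also: plate controls were induced DMSO wells for no effect and uninduced yeast grown without galactose for full effect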
ATG4B inh = blocks human ATG4B protease cleavage of LC3 substrate; Q9Y4P1; ATG4B cleavage of LC3-PLA2, NBD-HPC fluorescence, 1 h; inhibition, % at 8.33 µM; 340,000 compounds, 0.51% hits; in the data active = inhibition above about 40%
Calb FLC = C. albicans growth modulation with fluconazole. C. albicans CaCi-2 (fluconazole-resistant clinical isolate) + fluconazole, Alamar Blue growth, 48 h. growth inhibition, % (no concentration beside the values). 300,000 compounds, 0.57% hits. AID 1979;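 active = growth inhibition above about 58% in most replicates, limit read from the data, passing the limit was not always enough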;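 also: all wells also contain fluconazole at 8 µg/ml as a sub-toxic cotreatment; 0% = median of DMSO wells and 100% = median of geldanamycin control wells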
UCH37 inh = inhibitors of human deubiquitinating enzyme UCH37 | inhibition, % (concentration not given with the values) | AID 588478 | purified proteasome/UCH37, Ub-AMC cleavage fluorescence | Q9Y5K5 | 330,000 compounds, 0.33% hits;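 active = mean inhibition over replicate wells above about 20%, limit read from the data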;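 also: 0% = compound-free wells with enzyme and 100% = wells lacking proteasome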
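Material: human UCH37 enzyme supplied as purified proteasome complex. Measure: % inhibition of Ub-AMC cleavage fluorescence. Medium: pH 7.4 Tris-HCl (50 mM) with ovalbumin, ATP-MgCl2, DTT. Times: 30 min preincubation with enzyme, 25 min cleavage at room temperature. Detection: AMC fluorescence intensity at 355/460 nm.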
NALP1 inh = blocks the NALP1 inflammasome reconstituted in yeast; AID 2071; 280,000 compounds, 0.61% hits; inhibition, % at 10 µM; S. cerevisiae NALP1/ASC/caspase-1 growth, X-gal OD620, 72 h; in the data active = inhibition mostly above about 24%, no sharp cut-off; inactive = mostly below about 32%
ATG4B conf = ATG4B (human) inhibition, single-dose confirmed; shares compounds with ATG4B inh; ATG4B protease fluorescent substrate cleavage assay; inhibition, % at 8.33 µM; 320 compounds, 92% hits; in the data active = inhibition above about 39%
PLA2 counter = counter-screen for ATG4B inhibitors: human phospholipase A2; inhibition, % at 8.33 µM; AID 588402; purified PLA2, NBD-C6-HPC fluorescence, 45 min; shares compounds with ATG4B inh; 1,600 compounds, 66% hits; in the data active = inhibition above about 50%
Target sequence (P04054 whole entry, looked up): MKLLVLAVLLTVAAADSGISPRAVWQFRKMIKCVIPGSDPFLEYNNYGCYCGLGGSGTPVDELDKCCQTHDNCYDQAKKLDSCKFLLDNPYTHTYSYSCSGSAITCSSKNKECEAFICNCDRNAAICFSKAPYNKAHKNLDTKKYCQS
An asterisk follows results filed as active; · = not tested or not shown. Most compounds without a hit are left out; they make up all but 4.8% or so of the library.

SMILES	ALR inh	NALP3 yeast inh	ATG4B inh	Calb FLC	UCH37 inh	NALP1 inh	PLA2 counter	others
O=C(NN=Cc1cccs1)c1cccnc1	·	·	·	·	6	·	·
CCOc1ccc2nc(SCC(=O)NC3CCCc4ccccc43)sc2c1 (configuration not stated)	-13	21	50*	-10	3	12	44
Cc1ccc(CN2CCN(N=Cc3cccnc3)CC2)c(C)c1	·	·	·	·	4	·	·
CC(=NNC(=O)c1ccc(C)cc1C)c1ccc2c(c1)OCO2	·	·	·	·	2	·	·
Cc1cc(S(=O)(=O)N2CCN(c3ccccc3C)CC2)ccc1F	·	14	45*	-3	4	-2	52*
CC(C)(C)NNC(=S)Nc1cccc(C(F)(F)F)c1	4	28	-13	-12	3	·	·
O=C(O)c1ccc(-c2ccc(/C=C3\NC(=O)N(Cc4ccc(Cl)cc4)C3=O)o2)cc1Cl	·	4	49*	4	-89	10	37	ATG4B conf=60*
CC(=NNC(=O)c1ccc(C)cc1)C1C(=O)c2ccccc2C1=O	·	·	·	·	19	·	·
NC(=O)NC[C@@H]1CC[C@@H](Cc2ccc(-c3ccccc3)cc2)O1	·	·	80*	·	0	·	81*
Clc1ccc(/C=N/Nc2nnc(-c3ncc[nH]3)c3ccccc23)cc1	31	42	79*	-26	·	6	82*
Cc1ccc(C(=O)/C=C/c2c[nH]c3ccccc23)cc1	37	38	20	24	-6	20	·
N#Cc1c(-c2cccc(Br)c2)cc(-c2ccco2)[nH]c1=O	61	11	·	0	-318	4	41
Cc1ccc(OCC(=O)N/N=C\c2cn(Cc3ccccc3)c3ccccc23)cc1C	1	11	43*	-8	·	5	10
CC(=O)Nc1nc(-c2ccc3c(c2)OCO3)cs1	-4	17	1	1	4	·	·
CCOC(=O)NN=Cc1cc(C)n(-c2ccccc2)c1C	·	·	·	·	-2	·	·
O=C1ON=C(c2ccccc2)/C1=C/c1ccc(-c2ccccc2[N+](=O)[O-])o1	-4	·	69*	·	7	35	51*
O=C(C1=C(c2ccccc2)C(=O)c2ccccc2C1=O)c1ccccc1	·	·	45*	33	6	25	51*
CCc1ccc(N2CC(C(=O)NN=Cc3cc([N+](=O)[O-])ccc3O)CC2=O)cc1 (configuration not stated)	·	·	·	·	1	·	·
CCCCn1c(N)c(N(CCOC)C(=O)COC(=O)COc2cc(C)c(Cl)cc2C(C)C)c(=O)[nH]c1=O	-2	24	51*	-1	4	·	58*
N=C1/C(=C/c2cccs2)C(=O)N=C2SN=C(SCc3ccccc3)N12	96*	-3	50*	19	1	10	62*
O=C(O)CC/C(=C\c1ccc(N2CCCC2)c([N+](=O)[O-])c1)c1nc2ccccc2s1	4	18	83*	-6	6	-18	83*
O=C(CCCOc1ccc(Cl)cc1Cl)NN=Cc1ccccc1O	·	·	·	·	-1	·	·
Cc1sc(NC(=O)C2C3CCC(O3)C2C(=O)O)nc1-c1ccc(CC(C)C)cc1 (configuration not stated)	·	16	56*	11	·	13	69*
O=C(CNc1cccc2ccccc12)NN=Cc1cccc(Oc2ccccc2)c1	·	·	·	·	0	·	·
Cc1ccc(C2C(/C=C3/SC(=S)NC3=O)=C(c3cccs3)Oc3ccccc32)cc1 (configuration not stated)	99*	8	57*	4	11	-2	55*
COc1ccc(N(C(C)C(=O)NN=Cc2ccc(OC(C)C)cc2)S(C)(=O)=O)cc1 (configuration not stated)	·	·	·	·	0	·	·
Cc1ccccc1C(=O)NC(=S)Nc1ccc(S(=O)(=O)N(C)c2ccccc2)cc1	-20	4	48*	-2	2	4	57*
